Results gathered from unrelated publications.
Lines come from different studies, so protocols differ.
Organism: Staphylococcus aureus
Observed: microbial growth

SMILES | assay | test system | conditions | MIC
CN[C@H](CC(C)C)C(=O)N[C@H]1C(=O)N[C@@H](CC(N)=O)C(=O)N[C@H]2C(=O)N[C@H]3C(=O)N[C@H](C(=O)N[C@H](C(=O)O)c4cc(O)cc(O)c4-c4cc3ccc4O)[C@H](O)c3ccc(c(Cl)c3)Oc3cc2cc(c3O[C@@H]2O[C@H](CO)[C@@H](O)[C@H](O)[C@H]2O[C@H]2C[C@](C)(N)[C@H](O)[C@H](C)O2)Oc2ccc(cc2Cl)[C@H]1O | broth dilution | 16339 |  | 1 µg/mL
CC(=O)Nc1nc(C)c(-c2ccc(Cl)c(S(=O)(=O)NCCO)c2)s1 |  | NCTC8325 |  | > 30 µM
CCOc1cc(-c2nc3ccccc3[nH]2)ccc1O | broth dilution | ATCC29213 MSSA |  | 128 µg/mL
COc1c(C)c(OC(=O)c2ccccc2)c(C)c(O)c1C(=O)/C=C/c1ccccc1 | broth dilution | ATCC25923 |  | 5000 µg/mL
COC(=O)Nc1ccc(-c2nc(N3CCOCC3)c3cnn(C4CCN(Cc5cccnc5)CC4)c3n2)cc1 |  | NCTC8325 |  | > 30 µM
Clc1ccc(-c2nc3ccccc3n2Cc2ccccc2)cc1Cl | broth dilution | ATCC29213 MSSA |  | 8 µg/mL
CC1(C)S[C@@H]2[C@H](NC(=O)COc3ccccc3)C(=O)N2[C@H]1C(=O)O | broth dilution | MRSA | 18 h, clinical isolate | > 128 µg/mL
COc1ccc(NCc2ccc(Oc3ccccn3)cc2)cc1 |  |  |  | > 3.1 µg/mL
CN1CCN(CCOc2cc(OC3CCOCC3)c3c(Nc4c(Cl)ccc5c4OCO5)ncnc3c2)CC1 |  | NCTC8325 |  | > 30 µM
Cc1ccc2nc(-c3c(F)cccc3Cl)[nH]c2c1 | broth dilution | ATCC29213 MSSA |  | 64 µg/mL
CC(=O)NC[C@H]1CN(c2ccc(N3CCOCC3)c(F)c2)C(=O)O1 | broth dilution | MRSA NRS383 USA200 | drug-resistant strain | 2 µg/mL
O=C(Nc1ccc(F)cc1)c1ccccc1O | broth dilution | ATCC29213 |  | 32 µg/mL
Cc1ccc2nc(-c3ccc4c(c3)OCO4)[nH]c2c1 | broth dilution | ATCC29213 MSSA |  | 256 µg/mL
O=C1NC(=S)N/C1=C\c1ccc(-c2ccc(N(c3ccccc3)c3ccccc3)cc2)cc1 | broth dilution | ATCC43300 |  | > 1000 µg/mL
Cc1c(CN(C)C(=O)/C=C/c2cnc3c(c2)CC(CCN)C(=O)N3)oc2ccccc12.Cl (stereo not shown) | broth dilution | ATCC29213 |  | 0.125 µg/mL
CC(C)Oc1c(NC(=O)c2ccc(NC(=O)[C@H](CC(N)=O)NC(=O)c3ccc(NC(=O)c4ccc([N+](=O)[O-])c(OC(C)C)c4O)cc3)cc2)ccc(C(=O)Nc2ccc(C(=O)O)cc2)c1O |  | ATCC29213 |  | > 64 µg/mL
Cc1ccc2nc(-c3ccc(Cl)cc3)n(Cc3ccccc3)c2c1 | broth dilution | ATCC29213 MSSA |  | 4 µg/mL
CC(C)Oc1c(NC(=O)c2ccc(NC(=O)[C@H](CC(N)=O)NC(=O)c3ccc(NC(=O)c4ccc(NC(N)=O)cc4)cc3)cc2)ccc(C(=O)Nc2ccc(C(=O)O)cc2)c1O |  | ATCC29213 |  | 64 µg/mL
CCOc1ccc(-c2nc3ccccc3[nH]2)cc1 | broth dilution | ATCC29213 MSSA |  | 256 µg/mL
O=C(O)CN1C(=O)/C(=C/c2ccc(-c3ccc(N(c4ccccc4)c4ccccc4)cc3)c3ccccc23)SC1=S | broth dilution | ATCC43300 |  | 1000 µg/mL

SMILES | assay | test system | conditions | MIC
CNc1cccc2cc(C(=O)Nc3ccc(C(=O)O)cc3)c(=O)[nH]c12 |  | ATCC29213 |  | 16 µg/mL
O=[N+]([O-])c1ccc(O)c2ncccc12 | broth dilution | ATCC29213 |  | 2 µg/mL
O=C1NN=C(N=Cc2ccc(O)c(O)c2)C1=NNn1c(-c2ccccc2)nc2ccccc2c1=O | broth dilution |  | 24 h | 107 µM
CC1(C)S[C@@H]2[C@H](NC(=O)[C@H](N)c3ccccc3)C(=O)N2[C@H]1C(=O)O | broth dilution | 745524 |  | 4 µg/mL
O=C(O)CN1C(=O)/C(=C/c2ccc(-c3ccc(N(c4ccccc4)c4ccccc4)cc3)cc2)NC1=S | broth dilution | ATCC6538 |  | 1.95 µg/mL
Cc1cnc(Nc2ccc(OCCN3CCCC3)cc2)nc1Nc1cccc(S(=O)(=O)NC(C)(C)C)c1 |  | NCTC8325 |  | > 30 µM
CC(C)Oc1c(NC(=O)c2ccc(NC(=O)[C@H](CC(N)=O)NC(=O)c3ccc(NC(=O)c4ccc(C#N)c(F)c4)cc3)cc2)ccc(C(=O)Nc2ccc(C(=O)O)cc2)c1O |  | ATCC29213 |  | 2 µg/mL
C/C=C(\C)c1cc(OC(=O)c2c(C)c(Cl)c(O)c(Cl)c2O)c(C)c(O)c1C(=O)O | broth dilution | 745524 |  | 64 µg/mL
Nc1c(C(=O)Nc2ccc(C3=NCCN3)cc2)cccc1C(=O)Nc1ccc(C2=NCCN2)cc1 |  |  |  | > 64 µg/mL
O=C1NC(=S)S/C1=C\c1c2ccccc2c(-c2ccc(N(c3ccccc3)c3ccccc3)cc2)c2ccccc12 | broth dilution | ATCC25923 |  | > 1000 µg/mL
CNC(=O)c1ccccc1Sc1ccc2c(/C=C/c3ccccn3)n[nH]c2c1 |  | NCTC8325 |  | > 30 µM
CN1CCN=C1c1ccc(NC(=O)c2ccc(C(=O)Nc3ccc(C4=NCCN4C)cc3)cc2)cc1 |  |  |  | 8 µg/mL
CC(C)Oc1c(N)ccc(C(=O)Nc2ccc(C(=O)N[C@@H](CC(N)=O)C(=O)Nc3ccc(C(=O)Nc4ccc(C(=O)Nc5ccc(C(=O)O)cc5)c(O)c4OC(C)C)cc3)cc2)c1O |  | ATCC29213 |  | > 64 µg/mL
O=C(Cc1ccc(O)c(O)c1)NCCCCCCCC[P+](c1ccccc1)(c1ccccc1)c1ccccc1.[Br-] | broth dilution | ATCC43300 MRSA | 18 h | > 32 µg/mL
Cc1ccc(C)n1-c1ccc(-c2nnc(S)s2)cc1 | broth dilution | ATCC11632 | 18 h | 1 µg/mL
C/C=C(\C)c1cc(O)c(C)c(OC(=O)c2c(C)c(Cl)c(O)c(Cl)c2O)c1 | broth dilution | 16339 |  | 8 µg/mL
C[C@@H](O)[C@H]1C(=O)N2C(C(=O)O)=C(S[C@@H]3CN[C@H](C(=O)N(C)C)C3)[C@H](C)[C@H]12 | broth dilution | KCTC1621 | 16 h | 8 µM
C[n+]1ccc(/C=C2\Sc3ccccc3N2CCCN2CCCCC2)c2ccccc21.[I-] | broth dilution | ATCCBAA44 |  | 4 µg/mL
CC(C)n1nc(-c2ccc3oc(N)nc3c2)c2c(N)ncnc21 |  | NCTC8325 |  | > 30 µM
CCCCCCC#Cc1cncc(-c2nnc(SCc3ccc([N+](=O)[O-])o3)n2C)c1 |  | MRSA | drug-resistant strain | ≥ 20 µg/mL

SMILES | assay | test system | conditions | MIC
COc1cccc(-c2nc3ccccc3[nH]2)c1 | broth dilution | ATCC29213 MSSA |  | 256 µg/mL
Cc1[nH]c(/C=C2\C(=O)Nc3ccccc32)c(C)c1CCC(=O)O |  | NCTC8325 |  | > 30 µM
N=C(N)NN=Cc1ccc(OC/C=C\COc2ccc(C=NNC(=N)N)cc2)cc1 |  | USA300 | 16 h | ≤ 3 µg/mL
COc1c(C)c(OCc2ccccc2)c(C)c(O)c1C(=O)/C=C/c1ccccc1 | broth dilution | ATCC25923 |  | 5000 µg/mL
CN(C)[C@@H]1C(O)=C(C(N)=O)C(=O)[C@@]2(O)C(O)=C3C(=O)c4c(O)cccc4[C@@](C)(O)[C@H]3C[C@@H]12 |  | 156 | clinical isolate | 0.15 µM
Brc1cccc(NCc2ccc(Oc3ccccn3)cc2)c1 |  |  |  | > 3.1 µg/mL
Cc1nc(O)n2ncc(Cl)c2n1 |  |  |  | > 128 µg/mL
C[C@@H](O)[C@H]1C(=O)N2C(C(=O)O)=C(SCCN=CN)C[C@H]12 |  | MRSA |  | 32 µg/mL
O=C(O)CN1C(=O)/C(=C/c2ccc(-c3ccc(N(c4ccccc4)c4ccccc4)cc3)cc2)SC1=S | broth dilution | ATCC25923 |  | 3.9 µg/mL
COc1cccc(OC)c1C(=O)N[C@@H]1C(=O)N2[C@@H]1SC(C)(C)[C@@H]2C(=O)O |  | 156 | clinical isolate | 25 µM
COCCCNC(=N)c1ccc(NC(=O)c2ccc(C(=O)Nc3ccc(C(=N)NCCCOC)cc3)cc2)cc1 |  |  |  | 4 µg/mL
C/C=C(\C)c1cc(OC(=O)c2c(O)c(C)c(O)c(Cl)c2/C(C)=C/C)c(C)c(O)c1C(=O)O | broth dilution | 16162 |  | 32 µg/mL
C=CCn1c(-c2ccc(Cl)c(Cl)c2)nc2ccccc21 | broth dilution | ATCC29213 MSSA |  | 64 µg/mL
COc1cc(Cc2cnc(N)nc2N)cc(OC)c1OC | broth dilution |  | 24 h | 2 µg/mL
CC(C)Oc1c(NC(=O)c2ccc(NC(=O)[C@H](CC(N)=O)NC(=O)c3ccc(NC(=O)c4ccc(F)cc4)cc3)cc2)ccc(C(=O)Nc2ccc(C(=O)O)cc2)c1O |  | ATCC29213 |  | 2 µg/mL
COc1ncc(-c2ccc3nccc(-c4ccnnc4)c3c2)cc1NS(=O)(=O)c1ccc(F)cc1F |  | NCTC8325 |  | > 30 µM
CC(C)Oc1c(NC(=O)c2ccc(NC(=O)[C@H](CC(N)=O)NC(=O)c3ccc(CNC(=O)c4ccc(C#N)cc4)cc3)cc2)ccc(C(=O)Nc2ccc(C(=O)O)cc2)c1O |  | ATCC29213 |  | > 64 µg/mL
CCn1cc(C(=O)O)c(=O)c2cc(F)c(N3CCNCC3)cc21 | broth dilution | ATCC11632 | 18 h | < 5 µg/mL
